This is an account of results in ChEMBL document CHEMBL1127442, “Triazolinone biphenylsulfonamide derivatives as orally active angiotensin II antagonists with potent AT1 receptor affinity and enhanced AT2 affinity” (J Med Chem, 1994).

“And” between values parts separate entries of the source, which are not always exact repeats. Equal values may be shown once. Bounds are passed on as bounds.

Assay [1] addresses T1, Type-2 angiotensin II receptor (Rattus norvegicus, UniProt P35351).
T1 sequence (P35351 whole entry): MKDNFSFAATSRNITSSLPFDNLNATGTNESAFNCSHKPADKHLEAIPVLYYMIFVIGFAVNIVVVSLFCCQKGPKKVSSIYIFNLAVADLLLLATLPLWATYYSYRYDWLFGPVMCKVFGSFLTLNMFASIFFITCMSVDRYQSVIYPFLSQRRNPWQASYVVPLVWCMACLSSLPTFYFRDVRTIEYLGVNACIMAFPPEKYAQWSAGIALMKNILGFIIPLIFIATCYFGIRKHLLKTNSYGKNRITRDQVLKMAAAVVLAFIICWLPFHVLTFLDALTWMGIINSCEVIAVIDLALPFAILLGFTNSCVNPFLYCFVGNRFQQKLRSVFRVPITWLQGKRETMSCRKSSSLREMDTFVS
The assay is described as follows: In vitro inhibitory activity against angiotensin II rat midbrain AT2 receptor using radioligand [125I]-Sar Ile-AII. The method in brief: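 Dithiothreitol ([…]) was added to the assay mixture to abolish residual AT1 binding. Tubes were run in duplicate, and IC50 came from nonlinear regression of displacement curves.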

In assay [2] the test system is Rattus norvegicus. The assay is described as follows: Inhibition of AII pressor response by the compound in conscious, normotensive rats, at 1 (mg/kg) peroral dose. Format: functional. An outline of the steps: (§1)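 Male Sprague-Dawley rats (300-400 g) were conscious and catheterized for iv dosing and arterial pressure. Compound was given iv or po as the potassium salt in water, with PEG 400 for some oral doses. […] Peak inhibition is the mean of ≥2 rats.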

The subject of a further assay is Monkey. The assay is described as follows: (§2) Time from onset of action until significant (i.e., >=30%) inhibition of pressor response is no longer observed, at 0.3 (mg/kg) peroral dose. To be noted: in the assay text read “intravenous” for “peroral”. Format: functional, Cercopithecidae.
For assay [3], the system named is Rattus norvegicus. Described as §2. Format: functional. An outline of the steps:
(§3)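 Conscious catheterized male Sprague-Dawley rats received compound iv or po as the water-soluble potassium salt, or in PEG 400 orally. AII (0.1 μg/kg iv) boluses were repeated at intervals while the compound was active.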

In assay [4] the test system is Rattus norvegicus. The assay is described as follows: Inhibition of AII pressor response by the compound in conscious, normotensive rats, at 0.3 (mg/kg) intravenous dose. In kind it is functional. An outline of the steps:
as §1

Assay [5] deals with T2, Type-1 angiotensin II receptor (Oryctolagus cuniculus, UniProt P34976).
T2 sequence (P34976 whole entry): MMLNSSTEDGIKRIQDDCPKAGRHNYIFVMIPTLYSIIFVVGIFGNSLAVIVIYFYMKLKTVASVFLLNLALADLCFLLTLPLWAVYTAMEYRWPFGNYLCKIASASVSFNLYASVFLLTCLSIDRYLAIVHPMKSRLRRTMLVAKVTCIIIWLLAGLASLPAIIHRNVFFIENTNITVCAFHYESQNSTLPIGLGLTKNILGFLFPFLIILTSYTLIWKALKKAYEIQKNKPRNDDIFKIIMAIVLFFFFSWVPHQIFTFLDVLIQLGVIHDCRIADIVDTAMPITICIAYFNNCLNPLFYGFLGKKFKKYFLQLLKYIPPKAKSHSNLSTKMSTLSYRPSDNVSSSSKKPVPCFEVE
The assay can be described thus: In vitro inhibitory activity against angiotensin II rabbit aorta AT1 receptor using radioligand [125I]-Sar Ile-AII. In kind it is tissue-based.

The subject of assay [6] is Rattus norvegicus. The assay can be described thus: Time from onset of action until significant (i.e., >=30%) inhibition of pressor response is no longer observed, at 1 (mg/kg) peroral dose. Format: functional. An outline of the steps: as §3
In assay [7] the test system is Rattus norvegicus. The assay is described as follows: Inhibition of AII pressor response by the compound in conscious, normotensive rats, at 1 (mg/kg) intravenous dose. In kind it is functional. The method in brief:
as §1

Assay [8] deals with Rattus norvegicus. The assay can be described thus: Time from onset of action until significant (i.e., >=30%) inhibition of pressor response is no longer observed, at 1 (mg/kg) intravenous dose. In kind it is functional.
Assay [9] concerns Rattus norvegicus. The assay is described as follows: Inhibition of AII pressor response by the compound in conscious, normotensive rats, at 0.3 (mg/kg) peroral dose. Format: functional. An outline of the steps: as §1
Assay [10] has as its system Rattus norvegicus. The assay is described as follows: Inhibition of AII pressor response by the compound in conscious, normotensive rats, at 3 (mg/kg) peroral dose. Format: functional. The method in brief: as §1
In assay [11] the test system is Rattus norvegicus. The assay is described as follows: Time from onset of action until significant (i.e., >=30%) inhibition of pressor response is no longer observed, at 3 (mg/kg) peroral dose. In kind it is functional.

One may read the IC50 as the midpoint of a concentration-inhibition curve. As usually defined, the Inhibition is the share of the control response that was lost under treatment. For `CCCCc1nn(-c2ccccc2C(F)(F)F)c(=O)n1Cc1ccc(-c2ccccc2S(=O)(=O)NC(=O)C2CC2(C)C)cc1` (stereo unspecified), the half-maximal inhibitory concentration (IC50) came to 220 nM in assay [1] and 0.36 nM in [5]. The Inhibition in the assay on Rattus norvegicus [2] came to 76%; in the assay with Rattus norvegicus [4] it was 84%. Further, the Duration with Monkey was 3.5 h; in the assay with Rattus norvegicus [3] it was over 5.5 h; in the assay with Rattus norvegicus [6], over 6 h.
In the case of `CCCCc1nn(-c2ccccc2C(F)(F)F)c(=O)n1Cc1ccc(-c2ccccc2S(=O)(=O)NC(=O)c2ccccc2C)cc1`, the IC50 in [1] was determined as 110 nM; in assay [5] it was 0.56 nM. Further, the Inhibition in the assay on Rattus norvegicus [2] is 57%; in the assay on Rattus norvegicus [7] it was 89%. Further, the Duration is over 6 h with Rattus norvegicus [8] and over 2 h in the assay on Rattus norvegicus [6].
Consider `CCCCc1nn(-c2ccccc2C(F)(F)F)c(=O)n1Cc1ccc(-c2ccccc2S(=O)(=O)NC(=O)c2cccs2)cc1`, for which the IC50 in assay [1] was determined as 540 nM; in [5] it was 0.94 nM. In addition, the Inhibition amounted to 61% in the assay with Rattus norvegicus [2] and 76% in the assay on Rattus norvegicus [7]. Further, the Duration in the assay with Rattus norvegicus [8] is over 5.5 h; in the assay with Rattus norvegicus [6], 4.3 h.
`CCCCc1nn(-c2ccccc2C(F)(F)F)c(=O)n1Cc1ccc(-c2ccccc2S(=O)(=O)NC(=O)OCC(C)C)cc1`: the figures for the half-maximal inhibitory concentration (IC50) in assay [1] and in assay [5] were 170 nM and 0.42 nM, respectively. The Inhibition in the assay on Rattus norvegicus [9] amounted to 61%; in the assay with Rattus norvegicus [2], 63%; in the assay on Rattus norvegicus [7] it was 72%; in the assay on Rattus norvegicus [4] it was 65%. The Duration with Rattus norvegicus [8] was over 6 h; in the assay on Rattus norvegicus [3], >5 h and >3.5 h; in the assay on Rattus norvegicus [6], over 5 h.
For `CCCCc1nn(-c2ccccc2C(F)(F)F)c(=O)n1Cc1ccc(-c2ccccc2S(=O)(=O)NC(=O)c2sccc2Cl)cc1`, the IC50 in assay [1] is 30 nM; in [5], 0.27 nM. In addition, the Inhibition in the assay on Rattus norvegicus [9] was determined as 64%; in the assay with Rattus norvegicus [7] it was 90%. In addition, the Duration is over 6 h in the assay on Rattus norvegicus [8] and over 5 h in the assay with Rattus norvegicus [3].
Turning to `O=C(NS(=O)(=O)c1ccccc1-c1ccc(Cn2c(CCCC(F)(F)F)nn(-c3ccccc3C(F)(F)F)c2=O)cc1)c1ccccc1Cl`, the values for the half-inhibitory concentration (IC50) in [1] and in [5] were 910 nM and 0.36 nM, respectively. Further, the Inhibition stood at 67% in the assay on Rattus norvegicus [7] and 76% with Rattus norvegicus [10]. Moreover, the Duration in the assay on Rattus norvegicus [8] is 2.4 h; in the assay on Rattus norvegicus [11] it was over 24 h.
Regarding `CCCCc1nn(-c2ccccc2C(F)(F)F)c(=O)n1Cc1ccc(-c2ccccc2S(=O)(=O)NC(=O)CC(C)(C)C)cc1`, the half-inhibitory concentration (IC50) was determined as 46 nM in assay [1] and 1.1 nM in assay [5]. The Duration in the assay on Rattus norvegicus [3] is over 5.5 h. Further, the Inhibition in the assay with Rattus norvegicus [4] amounted to 69%.
Regarding `CCCCc1nn(-c2ccccc2C(F)(F)F)c(=O)n1Cc1ccc(-c2ccccc2S(=O)(=O)NC(=O)C2CC2(F)F)cc1` (stereo unspecified), the figures for the 50% inhibitory concentration (IC50) in assay [1] and in assay [5] were 86 nM and 0.64 nM, respectively. Also, the Inhibition in the assay on Rattus norvegicus [9] came out at 59%; in the assay on Rattus norvegicus [7], 80%. The Duration is over 5 h in the assay on Rattus norvegicus [8] and over 4 h in the assay with Rattus norvegicus [3].
Consider `CCCCc1nn(-c2ccccc2C(F)(F)F)c(=O)n1Cc1ccc(-c2ccccc2S(=O)(=O)NC(=O)c2occc2C)cc1`, for which the concentration for half-maximal inhibition (IC50) in assay [1] was determined as 46 nM; in [5], 0.21 nM. Moreover, the Inhibition with Rattus norvegicus [2] was found to be 71%; in the assay on Rattus norvegicus [7], 92%. The Duration with Rattus norvegicus [8] is over 6 h; with Rattus norvegicus [6] it was over 3.5 h.
